# Experimental data: article PMC11651071 (International Journal of Nanomedicine, 2024)
# How the values were obtained:
# [1] = tested on: Hela cells; assay: Cell viability assay; format: cell-based; details: 24 h
# In short: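 MTT assay: HeLa cells at 4.5×10^3 cells/well were allowed to adhere for 24 h, then exposed to gradient concentrations for 24, 48 or 72 h, with 0.1% DMSO as negative control. MTT was added for 3.5 h at 37°C, and formazan was dissolved in DMSO and read at 490 nm. Inhibition rate = [1 − (ODsample − ODblank)/(ODcontrol − ODblank)] × 100%. Mean ± SD, ≥3 independent experiments.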
# [2] = tested on: Hela cells; assay: Wound healing assay; format: cell-based; details: 24 h, serum-free DMEM
# In short: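 Scratch assay: a confluent HeLa monolayer (9×10^5 cells/well, 6-well plates) was scraped with a 200 µL pipette tip and washed twice with PBS. Treatments were added in serum-free DMEM and plates kept at 37°C, 5% CO2. Wound closure was imaged by microscope at 0 and 24 h.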
# [3] = tested on: Hela cells; assay: Cell apoptosis detection; format: cell-based; details: 24 h
# [4] = tested on: Hela cells; assay: Cell cycle assay; format: cell-based; details: 24 h
# In short: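 HeLa cells (DMEM, 10% FBS) were seeded at 5.5×10^5 cells/well in 6-well plates and treated in DMEM for 24 h. Collected cells were fixed by dropwise 70% ethanol and held at −20°C for 24 h. They were washed twice in chilled PBS, stained with PI buffer for 30 min at room temperature in the dark, and analysed by flow cytometry. Mean ± SD, ≥3 independent experiments.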
# [5] = tested on: Hela cells xenograft tumor; assay: In vivo anti-tumor effect, subcutaneous xenograft model using Hela cells; parameters: species or system nude mice; details: for Body weight of nude mice during treatment: CU, CA7, CA7-LP 50 mg/kg, DDP-INJ 3.5 mg/kg, i.p. every 2 days for 14 days; for Tumor cell infiltration in kidneys and livers (H&E): after treatment
# In short: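 Female BALB/c immunodeficient mice (4 w, 15–16 g) received 3.5×10^7 HeLa cells in 100 µL PBS s.c. near the right scapula. At ~100 mm³, mice were randomised into five groups (n = 5): saline, test articles at 50 mg/kg, or cisplatin injection at 3.5 mg/kg. Dosing was i.p. every 2 days for 14 days. Tumour volume (V = 1/2·ab²) and body weight were tracked; tumours were then weighed and organs formalin-fixed for H&E, with tumour Ki67 immunohistochemistry.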
# [6] = 50 mg/kg intraperitoneally every 2 days for 14 days
smiles,measurement,setting,value
"COc1cc(/C=C/C(=O)CC(=O)/C=C/c2ccc(O)c(OC)c2)ccc1O [CU, Curcumin]",Maximum inhibition rate,[1],5.77 ± 2.40%
same,Migration rate,[2],42.12 ± 3.06%
same,Total apoptosis rate,[3]; 2.5 μM,7.29 ± 1.64%
same,Total apoptosis rate,[3]; 5 μM,11.64 ± 3.19%
same,Total apoptosis rate,[3]; 10 μM,17.60 ± 3.39%
same,Proportion of the G2/M phase,[4]; 2.5 μM,17.84 ± 1.07%
same,Proportion of the G2/M phase,[4]; 5 μM,20.46 ± 2.44%
same,Proportion of the G2/M phase,[4]; 10 μM,22.78 ± 3.60%
same,Tumor inhibition rate,[5]; [6],28.58 ± 8.04%
same,Tumor weight,[5]; [6],0.49 ± 0.06 g
same,Body weight of nude mice during treatment,[5],remained stable
same,Tumor cell infiltration in kidneys and livers (H&E),[5],present in small amounts
"N.N.[Cl][Pt][Cl] [DDP-INJ, Cisplatin]",Total apoptosis rate,[3]; 2.5 μM,11.57 ± 1.16%
same,Total apoptosis rate,[3]; 5 μM,23.73 ± 2.30%
same,Total apoptosis rate,[3]; 10 μM,32.17 ± 3.68%
same,Change of cell cycle distribution,[4],increase in the S phase and a decrease in G2/M phase
same,Body weight of nude mice during treatment,[5],notable decrease in body weight
same,Mortality of nude mice,"[5]; DDP-INJ 3.5 mg/kg i.p., as the number of administrations increased",some mice dying
same,Tumor cell infiltration in kidneys and livers (H&E),[5],absent
